Assay results: ChEMBL document CHEMBL2146375, “Synthesis and evaluation of indole-containing 3,5-diarylisoxazoles as potential pro-apoptotic antitumour agents” (Eur J Med Chem, 2012)

Assays:
[1] = Cytotoxicity against human COLO320 cells assessed as cell viability after 72 hrs by WST-1 assay; format: functional, cell-based; settings: COLO 320, 72 h
How it was run: (§1)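 Cells grown in DMEM with L-glutamine (2 mM), 10% foetal bovine serum, 2.5% horse serum and penicillin/streptomycin at 37 °C under 5% CO₂. Seeded at 2 × 10³ cells/well and exposed to compound for 72 h, with DMSO ≤0.2% final. WST-1 added, absorbance read at 450 nm, and % reduction vs control calculated. IC₅₀ and Emax from nonlinear least-squares curve fit. Mean ± SEM, n = 3.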

Calu-3 [2] = test: Cytotoxicity against human Calu3 cells assessed as cell viability after 72 hrs by WST-1 assay; format: functional, cell-based; settings: Calu-3, 72 h; how it was run: as §1
[3] = Cytotoxicity against human BSMC cells assessed as cell viability at 20 uM after 72 hrs by WST-1 assay; format: cell-based
How it was run: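 Normal human bronchial smooth muscle cells grown in DMEM with 10% FBS and exposed to compound for 72 h. Viability compared with untreated control.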

COLO 320 = test: Induction of apoptosis in human COLO320 cells assessed as induction of caspase-3/7 at 20 uM after 4 hrs by spectrofluorimetry relative to control; format: functional; settings: in the assay text read “at 10 uM” for “at 20 uM”
How it was run: (§2)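 Cells seeded at 7 × 10³/well and treated with compound for 4 h. Apo-ONE homogeneous caspase-3/7 substrate then added. Fluorescence read at excitation 485 nm and emission 530 nm. Result given as the ratio of treated-cell signal to vehicle-only cells.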

Calu-3 [4] = test: Induction of apoptosis in human Calu3 cells assessed as induction of caspase-3/7 at 10 uM after 4 hrs by spectrofluorimetry relative to control; format: functional; settings: in the assay text read “at 20 uM” for “at 10 uM”; how it was run: as §2

Compound: COc1ccc(-c2cc(-c3cc4ccccc4[nH]3)no2)cc1
- IC50 [1]: > 100 µM
- IC50 (Calu-3 [2]): > 100 µM

Compound: COc1cccc(-c2cc(-c3cc4ccccc4[nH]3)no2)c1
- IC50 [1]: > 100 µM
- IC50 (Calu-3 [2]): > 100 µM

Compound: COc1ccc(-c2cc(-c3cc4ccccc4n3C)no2)cc1
- IC50 [1]: > 100 µM
- IC50 (Calu-3 [2]): > 100 µM

Compound: Cn1c(-c2cc(-c3cccc(F)c3)on2)cc2ccccc21
- IC50 [1]: > 100 µM
- IC50 (Calu-3 [2]): > 100 µM

Compound: COc1cccc(-c2cc(-c3cc4cc(OC)ccc4[nH]3)no2)c1
- IC50 [1]: > 100 µM
- IC50 (Calu-3 [2]): > 100 µM

Compound: COc1cccc(-c2cc(-c3cc4ccccc4n3C)no2)c1
- IC50 [1]: 69.5 µM
- IC50 (Calu-3 [2]): 17.3 µM

Compound: COc1ccc2[nH]c(-c3cc(-c4cccc(F)c4)on3)cc2c1
- IC50 [1]: > 100 µM
- IC50 (Calu-3 [2]): > 100 µM

Compound: COc1ccc(-c2cc(-c3cc4ccccc4n3C)on2)cc1
- IC50 [1]: > 100 µM
- IC50 (Calu-3 [2]): > 100 µM

Compound: COc1cccc(-c2cc(-c3cc4ccccc4n3C)on2)c1
- IC50 [1]: > 100 µM
- IC50 (Calu-3 [2]): > 100 µM

Compound: COc1ccc2[nH]c(-c3cc(-c4cccc(F)c4)no3)cc2c1
- IC50 [1]: > 100 µM
- IC50 (Calu-3 [2]): 97.9 µM

Compound: Cn1c(-c2cc(-c3ccc(F)cc3)no2)cc2ccccc21
- IC50 [1]: > 100 µM
- IC50 (Calu-3 [2]): > 100 µM

Compound: COc1ccc(-c2cc(-c3c(Cl)c4ccccc4n3C)no2)cc1
- IC50 [1]: 78.1 µM
- IC50 (Calu-3 [2]): 60.9 µM

Compound: Cn1c(-c2cc(-c3ccc(C(F)(F)F)cc3)on2)c(Cl)c2ccccc21
- IC50 [1]: > 100 µM
- IC50 (Calu-3 [2]): > 100 µM

Compound: O=[N+]([O-])c1ccc(-c2cc(-c3ccc4[nH]ccc4c3)on2)cc1
- IC50 [1]: 14 µM
- IC50 (Calu-3 [2]): 25.8 µM
- Activity [3]: Toxic
- fold change (FC) (COLO 320): 3.76
- fold change (FC) (Calu-3 [4]): 2.84

Compound: COC(=O)c1ccc(-c2cc(-c3ccc4[nH]ccc4c3)on2)cc1
- IC50 [1]: > 100 µM
- IC50 (Calu-3 [2]): > 100 µM

Compound: COc1ccc(-c2cc(-c3ccc4[nH]ccc4c3)on2)cc1
- IC50 [1]: 13.5 µM
- IC50 (Calu-3 [2]): 22.5 µM
- Activity [3]: Non-toxic
- fold change (FC) (COLO 320): 2.18
- fold change (FC) (Calu-3 [4]): 2.44

Compound: Fc1ccc(-c2cc(-c3ccc4[nH]ccc4c3)on2)cc1
- IC50 [1]: 13.9 µM
- IC50 (Calu-3 [2]): 16.8 µM
- Activity [3]: Toxic
- fold change (FC) (COLO 320): 1.81
- fold change (FC) (Calu-3 [4]): 1.94

Compound: COc1cc(-c2cc(-c3ccc4[nH]ccc4c3)on2)cc(OC)c1OC
- IC50 [1]: 9 µM
- IC50 (Calu-3 [2]): 13.3 µM
- Activity [3]: Non-toxic
- fold change (FC) (COLO 320): 2.38
- fold change (FC) (Calu-3 [4]): 3.39

Compound: O=c1[nH]cc(F)c(=O)[nH]1 [FLUOROURACIL]
- IC50 [1]: 12.5 µM
